We go through 16 compounds from ChEMBL document CHEMBL1128280, “Synthesis, topoisomerase I inhibitory activity, and in vivo evaluation of 11-azacamptothecin analogs” (J Med Chem, 1995).

Each structure is given as a SMILES string. pIC50: −log10 of the molar value. ≈ marks a conversion by molar mass, not a printed value.

A short description of series [1]: Aqueous solubility in pH 5 acetate buffer. It is filed as physicochemical. An outline of the steps: (§1)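 Excess solid equilibrated in 0.25 mL 0.1 M sodium acetate, pH 5.0, 25 °C, 24 h; filtered (0.22 μm); lactone and carboxylate forms separated by reverse-phase C-18 HPLC, mobile phase 40% organic/60% aqueous with 0.005 M tetrabutylammonium phosphate; quantified against calibration curves of standard peak areas.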

Series [2] in a line: (§2) Concentration required to inhibit 50% growth of human colon carcinoma cell line (HT-29). It counts as functional, cell-based. An outline of the steps:
(§3)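 MTT microculture tetrazolium assay; cells grown in α-MEM with 15% heat-inactivated FBS, glutamine, pyruvate, insulin, nonessential amino acids, gentamycin, 37 °C, 5% CO2; adhered overnight, exposed to compound 48 h then fresh medium 48 h; 0.17 nM to 10 μM, quadruplicate; 4 h MTT, DMSO extraction; four-parameter logistic fit, usually single curve.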

Series [3] concerns Mus musculus. Description: Delay in tumor growth in mice to 500% volume of day 1 relative to control at dose 90 mg/kg. It counts as functional. The method, boiled down:
(§4)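 Female nu/nu mice bearing subcutaneous flank HT-29 xenografts; single-bolus subcutaneous maximum tolerated dose first set in tumor-free mice by body weight loss, then split into three portions given over one day (N = 6); caliper volume = length × width²/2; T−C = difference in days for mean tumor volume to reach 500% of initial, treated vs controls.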

A further series deals with SK-OV-3. Description: Concentration required to inhibit 50% growth of human ovarian cancer cell line(SK-OV-3) was measured. It counts as functional, cell-based. The method, boiled down:
as §3

Series [4] is described as follows: Aqueous solubility determined in pH 5 acetate buffer. It is filed as physicochemical. An outline of the steps:
as §1

In series [5] the test system is Mus musculus. Description: Delay in tumor growth in mice to 500% volume of day 1 relative to control at dose 100 mg/kg. It counts as functional. The method, boiled down:
as §4

The next series has as its system HT-29. The series is described as §2. It counts as functional, cell-based. The method, boiled down:
as §3

Series [6] deals with Mus musculus. Description: Delay in tumor growth in mice to 500% volume of day 1 relative to control at dose 25 mg/kg. It counts as functional. An outline of the steps:
as §4

Another series relates to SK-VLB. Description: Concentration required to inhibit 50% growth of vinblastine resistant ovarian cancer cell line(SKVLB). It counts as functional, cell-based. The note with it: Homo sapiens. An outline of the steps: as §3
Series [7] deals with Mus musculus. Description: Delay in tumor growth in mice to 500% volume of day 1 relative to control at dose 146 mg/kg. It is filed as functional. The method, boiled down:
as §4

In series [8] the test system is Mus musculus. Description: Delay in tumor growth in mice to 500% volume of day 1 relative to control at dose 120 mg/kg. It counts as functional. An outline of the steps:
as §4

Series [9] concerns Mus musculus. Description: Delay in tumor growth in mice to 500% volume of day 1 relative to control at dose 200 mg/kg. It counts as functional. The method, boiled down: as §4
The test system of series [10] is Mus musculus. Description: Delay in tumor growth in mice to 500% volume of day 1 relative to control at dose 54 mg/kg. It counts as functional. The method, boiled down:
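Female nu/nu mice (18-24 g) with subcutaneous HT-29 flank xenografts, N = 6. Maximum tolerated single subcutaneous bolus first set by body weight loss in tumor-free nude mice. That dose was split into three portions given over one day. Tumor volume by calipers as length × width²/2. T−C is the delay, in days, for mean tumor volume to reach 500% of initial versus untreated controls.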

As a reminder, the solubility is the dissolved amount per volume that the medium holds. As to `CCc1c2c(nc3cnccc13)-c1cc3c(c(=O)n1C2)COC(=O)[C@]3(O)CC`, the concentration in solution in series [1] (solubility) was 10 µg/mL (≈ 0.0265 mM).
As a reminder, the pIC50 is the negative decadic logarithm of the IC50, by convention in mol/L. For `CCc1c2c(nc3cnc(C(=N)N)cc13)-c1cc3c(c(=O)n1C2)COC(=O)[C@]3(O)CC`, the negative-log IC50 (pIC50) in [2] is 6.51; in the series on SK-OV-3 it was 7.15. In addition, the T-C in the series on Mus musculus [3] worked out at 6 days. In addition, the solubility in series [4] was over 3000 µg/mL.
Consider `CCc1c2c(nc3c[n+](C)ccc13)-c1cc3c(c(=O)n1C2)COC(=O)[C@]3(O)CC.[I-]`, for which the solubility in series [1] was over 2500 µg/mL. This compound came in with a T-C with Mus musculus [5] of 3.5 days.
On to `CC[C@@]1(O)C(=O)OCc2c1cc1n(c2=O)Cc2c-1nc1cnc(C#CCN)cc1c2C`, for which the values for the negative logarithm of the IC50 (pIC50) (in [2]; in the series on SK-OV-3) were 6.45 and 6.61, respectively.
Regarding `CC[C@@]1(O)C(=O)OCc2c1cc1n(c2=O)Cc2cc3cc[n+]([O-])cc3nc2-1`, in series [1], the concentration in solution (solubility) was 300 µg/mL (≈ 0.821 mM).
Consider `CCOC(=O)c1cc2c(CC)c3c(nc2cn1)-c1cc2c(c(=O)n1C3)COC(=O)[C@]2(O)CC`, for which the pIC50 in the series with HT-29 is 7.59.
As for `CCc1c2c(nc3cnc(C(=N)NO)cc13)-c1cc3c(c(=O)n1C2)COC(=O)[C@]3(O)CC`, the values for the pIC50 (in [2]; in the series on SK-OV-3) were 8.15 and 9.10, respectively. The T-C in the series on Mus musculus [6] is 15 days. In series [4], this compound returned a solubility of over 3000 µg/mL.
Turning to `CCc1c2c(nc3cnc(C#N)cc13)-c1cc3c(c(=O)n1C2)COC(=O)[C@]3(O)CC`, the pIC50 with HT-29 is 7.77.
For `CCc1c2c(nc3cnc(CN)cc13)-c1cc3c(c(=O)n1C2)COC(=O)[C@]3(O)CC`, the pIC50 in the series on SK-OV-3 was 7.49; with SK-VLB, 6.35.
As to `CC[C@@]1(O)C(=O)OCc2c1cc1n(c2=O)Cc2c-1nc1cnc(Br)cc1c2C`, the pIC50 with HT-29 is 9.00; with SK-OV-3, 9.00; in the series with SK-VLB, 9.30.
On to `CCc1c2c(nc3cnc(C#CCN)cc13)-c1cc3c(c(=O)n1C2)COC(=O)[C@]3(O)CC`, for which the negative-log IC50 (pIC50) is 6.45 in the series with HT-29, 6.61 in the series on SK-OV-3 and 6.42 in the series with SK-VLB. Further, the T-C in the series with Mus musculus [7] was determined as 1.5 days. In addition, in series [4], the concentration in solution (solubility) came to 5700 µg/mL (≈ 13.2 mM).
`CCc1c2c(nc3cnc(Br)cc13)-c1cc3c(c(=O)n1C2)COC(=O)[C@]3(O)CC`: the pIC50 in the series with HT-29 is 8.15.
For the compound `CC[C@@]1(O)C(=O)OCc2c1cc1n(c2=O)Cc2c-1nc1c[n+]([O-])c(CN)cc1c2C`, the values for the negative logarithm of the IC50 (pIC50) (in [2]; in the series on SK-OV-3) were 6.14 and 7.18, respectively. In the series with Mus musculus [8], the T-C came out at 5.3 days. This compound also displayed a solubility in series [4] of over 3000 µg/mL.
In the case of `CC[C@@]1(O)C(=O)OCc2c1cc1n(c2=O)Cc2c-1nc1cnc(CN)cc1c2C`, the negative logarithm of the IC50 (pIC50) in the series with HT-29 is 6.91; in the series with SK-OV-3, 7.77; with SK-VLB it was 7.38. Moreover, the T-C in the series on Mus musculus [9] was 3.4 days. Besides, the concentration in solution in series [4] (solubility) was 7200 µg/mL (≈ 18.3 mM).
Take `CC[C@@]1(O)C(=O)OCc2c1cc1n(c2=O)Cc2cc3ccccc3nc2-1` [CAMPTOTHECIN]: the solubility in series [1] was under 5 µg/mL.
As for `CC[C@@]1(O)C(=O)OCc2c1cc1n(c2=O)Cc2cc3c(CN(C)C)c(O)ccc3nc2-1.Cl` [TOPOTECAN HYDROCHLORIDE], the T-C in the series on Mus musculus [10] was 10.3 days. For the same compound, in series [4], the solubility stood at 3100 µg/mL.
